Measurements reported in ChEMBL document CHEMBL1154819, “Synthesis and antiviral activity of boranophosphonate isosteres of AZT and d4T monophosphates” (Eur J Med Chem, 2010).
The source made the active and inactive calls. No cut-off for these calls is given here.

Columns and labels:
[1] = test system: Human immunodeficiency virus 1; test: Antiviral activity against HIV1 NL4-3 infected in MAGI-CCR5 cells at 400 uM after 2 days; type: functional, organism-based
Outline: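 HIV-1 NL4.3 stock came from 293T cells transfected with the molecular clone and was titred by p24. MAGI-CCR5 cells (10^4 cells, integrated HIV promoter–LacZ reporter, in DMEM with 10% FBS) were pretreated for 4 h with 0–400 µM compound. They were then spinoculated with 100 ng CAp24 and grown with compound. After 2 days, cells were stained for β-galactosidase and blue cells counted; EC50 is a 50% drop in blue cells.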

[2] = Cytotoxicity against human MAGI-CCR5 cells at 400 uM; type: cell-based; details: magi-ccr5, 400 µM
Outline: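 MAGI-CCR5 cells were exposed to 0–400 µM compound. CC50 is the concentration inhibiting cell proliferation by 50%.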

[3] = test system: Human immunodeficiency virus 1; test: Antiviral activity against HIV1 3B infected in human CEM cells at 400 uM after 4 to 5 days; type: functional, organism-based; details: CCRF-CEM
Outline: (§1)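 CEM cells (4.5×10^5/ml) were infected at 100 CCID50 per ml, mixed 1:1 with compound dilutions and incubated at 37 °C. Giant-cell formation was scored microscopically after 4–5 days. EC50 is the concentration preventing syncytium formation by 50%.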

[4] = test system: Human immunodeficiency virus 2; test: Antiviral activity against HIV2 ROD infected in human CEM cells at 400 uM after 4 to 5 days; type: functional, organism-based; details: ISOLATE ROD, CCRF-CEM; outline: as §1
Hepatitis C virus = test: Antiviral activity against HCV 1b infected in Huh-5-2 cells assessed as inhibition of subgenomic replication; type: functional, organism-based; details: Hepacivirus hominis, genotype 1b
Outline: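 Huh-5-2 cells carry an HCV genotype 1b subgenomic replicon (I389luc-ubi-neo/NS3-3'/5.1) with a firefly luciferase fusion. They were seeded at 7000 cells/well without G418 and allowed to adhere for 24 h. Five 5-fold dilutions starting at 100 µM were then added for 72 h at 37 °C. Luciferase signal was expressed as % of untreated cultures to give EC50. Interferon alfa 2a (500 IU) served as positive control.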

Human alphaherpesvirus 1 = test: Antiviral activity against HSV1 infected in human HEL cells assessed as inhibition of virus-induced cytopathic effect up to 200 uM after 3 days; type: functional, organism-based
Outline: (§2)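 Confluent cell monolayers in MEM with 10% FCS, 2 mM L-glutamine and 0.075% bicarbonate were inoculated with 100 times the 50% cell culture infective dose. Compounds were added after 1–2 h of virus adsorption. Cytopathic effect was scored microscopically at about 3 days as a percentage of untreated controls, and EC50 was read from graphical plots.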

Human alphaherpesvirus 2 = test: Antiviral activity against HSV2 infected in human HEL cells assessed as inhibition of virus-induced cytopathic effect up to 200 uM after 3 days; type: functional, organism-based; outline: as §2
Vaccinia virus = test: Antiviral activity against Vaccinia virus infected in human HEL cells assessed as inhibition of virus-induced cytopathic effect up to 200 uM after 3 days; type: functional, organism-based; details: Orthopoxvirus vaccinia
[5] = test system: Vesicular stomatitis virus; test: Antiviral activity against VSV infected in human HEL cells assessed as inhibition of virus-induced cytopathic effect up to 200 uM after 3 days; type: functional, organism-based
Coxsackievirus B4 = test: Antiviral activity against Coxsackievirus B4 virus infected in human HeLa cells assessed as inhibition of virus-induced cytopathic effect up to 200 uM after 3 days; type: functional, organism-based; outline: as §2
[6] = test system: Respiratory syncytial virus; test: Antiviral activity against RSV infected in human HeLa cells assessed as inhibition of virus-induced cytopathic effect up to 200 uM after 3 days; type: functional, organism-based; outline: as §2
Human respirovirus 3 = test: Antiviral activity against Parainfluenza virus 3 infected in african green monkey Vero cells assessed as inhibition of virus-induced cytopathic effect up to 200 uM after 3 days; type: functional, organism-based; outline: as §2
[7] = test system: Mammalian orthoreovirus 1; test: Antiviral activity against Reovirus 1 infected in african green monkey Vero cells assessed as inhibition of virus-induced cytopathic effect up to 200 uM after 3 days; type: functional, organism-based; outline: as §2
Sindbis virus = test: Antiviral activity against […] virus infected in african green monkey Vero cells assessed as inhibition of virus-induced cytopathic effect up to 200 uM after 3 days; type: functional, organism-based; outline: as §2
Punta Toro virus = test: Antiviral activity against Punta Toro virus infected in african green monkey Vero cells assessed as inhibition of virus-induced cytopathic effect up to 200 uM after 3 days; type: functional, organism-based; outline: as §2
HeLa = test: Cytotoxicity against human HeLa cells up to 200 uM after 3 days by MTS assay; type: cell-based; details: 72 h
HEL = test: Cytotoxicity against human HEL cells up to 200 uM after 3 days by MTS assay; type: cell-based; details: 72 h
Vero = test: Cytotoxicity against african green monkey Vero cells up to 200 uM after 3 days by MTS assay; type: cell-based; details: chlorocebus sabaeus, 72 h
[8] = Cytotoxicity against human HuH5.2 cells up to 200 uM after 3 days by MTS assay; type: cell-based; details: huh-5-2, 72 h
Outline: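 Parallel Huh-5-2 cultures were seeded at 7000 cells/well and treated like the replicon assay without luciferase reagents. Proliferation was measured 3 days after compound addition by MTS bioreduction to formazan, read in a plate reader.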

CCRF-CEM [9] = test: Cytotoxicity against human CEM cells at 400 uM after 3 days by MTS assay; type: cell-based; details: 72 h
[10] = Chemical stability assessed as half life of degradation in PBS of pH 1.2 by HPLC; type: physicochemical
Outline: (§3)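 Compound at 0.1 mM initial concentration in buffer, incubated at 37 °C. Aliquots were taken at set times, frozen at −80 °C, then analysed by on-line cleaning-precolumn reversed-phase HPLC (C18, TEAB/acetonitrile gradient). Decomposition half-life was calculated, with products identified by co-injection with authentic samples.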

[11] = Chemical stability assessed as half life of degradation in PBS of pH 7.3 by HPLC; type: physicochemical; outline: as §3
[12] = Chemical stability assessed as half life of degradation in PBS of pH 11.5 by HPLC; type: physicochemical; outline: as §3
[13] = Chemical stability assessed as half life of degradation in culture media by HPLC; type: physicochemical
Outline: (§4)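 Compound at an initial 0.1 mM was incubated at 37 °C in RPMI 1640 containing 10% heat-inactivated fetal calf serum. Aliquots were frozen at −80 °C and analysed by on-line precolumn-cleaning reversed-phase C18 HPLC with a TEAB/acetonitrile gradient. Decomposition half-lives were calculated.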

[14] = Stability in human CEM cells assessed as half life of degradation by HPLC; type: ADME, cell-based; details: CEM (CCRF-CEM) cells
Outline: (§5)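 CEM-SS cells were washed in PBS, resuspended at 30×10^6 cells/mL in 10 mM Tris–HCl, 140 mM KCl (pH 7.4), sonicated and clarified at 10,000 g. Compound (0.1 mM initial) was incubated in the extract at 37 °C. Aliquots were frozen at −80 °C and analysed by on-line cleaning C18 HPLC to derive half-life.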

[15] = Chemical stability in PBS of pH 1.2 by HPLC; type: physicochemical; details: buffer
Outline: (§6)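 Compound at an initial 0.1 mM was incubated at 37 °C in buffer at pH 1.2, 7.3 or 11.5. Timed aliquots were frozen at −80 °C and analysed directly by on-line precolumn-cleaning C18 HPLC (0.05 M TEAB to TEAB/CH3CN gradient). Half-lives of decomposition were calculated.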

[16] = Chemical stability in PBS of pH 7.3 by HPLC; type: physicochemical; details: buffer; outline: as §6
[17] = Chemical stability in PBS of pH 11.5 by HPLC; type: physicochemical; details: buffer; outline: as §6
[18] = Chemical stability in culture media by HPLC; type: physicochemical; outline: as §4
CCRF-CEM [19] = test: Stability in human CEM cells by HPLC; type: ADME, cell-based; outline: as §5

Q: Which Activity [1] does the source give for `Cc1cn([C@H]2C=C[C@@H](CC[PH](=O)O)O2)c(=O)[nH]c1=O` here?
A: inactive

Q: What about the Activity [2] of the same compound?
A: Non-toxic

Q: What about the Activity [3] of the same compound?
A: inactive

Q: What about the Activity [4] of the same compound?
A: inactive

Q: And the Activity (Hepatitis C virus)?
A: inactive

Q: And the Activity (Human alphaherpesvirus 1)?
A: inactive

Q: What about the Activity (Human alphaherpesvirus 2) of the same compound?
A: inactive

Q: And the Activity (Vaccinia virus)?
A: inactive

Q: And the Activity [5]?
A: inactive

Q: What about the Activity (Coxsackievirus B4) of the same compound?
A: inactive

Q: And the Activity [6]?
A: inactive

Q: And the Activity (Human respirovirus 3)?
A: inactive

Q: What about the Activity [7] of the same compound?
A: inactive

Q: And the Activity (Sindbis virus)?
A: inactive

Q: And the Activity (Punta Toro virus)?
A: inactive

Q: What about the Activity (HeLa) of the same compound?
A: Non-toxic

Q: And the Activity (HEL)?
A: Non-toxic

Q: What about the Activity (Vero) of the same compound?
A: Non-toxic

Q: And the Activity [8]?
A: Non-toxic

Q: And the Activity (CCRF-CEM [9])?
A: Non-toxic

Q: And the half-life [10]?
A: 28 h

Q: What about the half-life [11] of the same compound?
A: > 48 h

Q: And the half-life [12]?
A: > 48 h

Q: And the half-life [13]?
A: 11 h

Q: What about the half-life [14] of the same compound?
A: 2 h

Q: For `BP(=O)(O)CC[C@@H]1C=C[C@H](n2cc(C)c(=O)[nH]c2=O)O1`, which Activity [1] is on record?
A: inactive

Q: And the Activity [2]?
A: Non-toxic

Q: And the Activity [3]?
A: inactive

Q: What about the Activity [4] of the same compound?
A: inactive

Q: And the Activity (Hepatitis C virus)?
A: inactive

Q: And the Activity (Human alphaherpesvirus 1)?
A: inactive

Q: What about the Activity (Human alphaherpesvirus 2) of the same compound?
A: inactive

Q: And the Activity (Vaccinia virus)?
A: inactive

Q: What about the Activity [5] of the same compound?
A: inactive

Q: What about the Activity (Coxsackievirus B4) of the same compound?
A: inactive

Q: What about the Activity [6] of the same compound?
A: inactive

Q: And the Activity (Human respirovirus 3)?
A: inactive

Q: What about the Activity [7] of the same compound?
A: inactive

Q: What about the Activity (Sindbis virus) of the same compound?
A: inactive

Q: And the Activity (Punta Toro virus)?
A: inactive

Q: And the Activity (HeLa)?
A: Non-toxic

Q: What about the Activity (HEL) of the same compound?
A: Non-toxic

Q: And the Activity (Vero)?
A: Non-toxic

Q: And the Activity [8]?
A: Non-toxic

Q: And the Activity (CCRF-CEM [9])?
A: Non-toxic

Q: What about the half-life [10] of the same compound?
A: 16 h

Q: What about the half-life [11] of the same compound?
A: 22 h

Q: What about the half-life [12] of the same compound?
A: > 48 h

Q: And the half-life [13]?
A: 1.6 h

Q: And the half-life [14]?
A: 3 h

Q: Which Activity [1] does the source give for `BP(=O)(O)CC[C@H]1O[C@@H](n2cc(C)c(=O)[nH]c2=O)C[C@@H]1N=[N+]=[N-]` here?
A: inactive

Q: What about the Activity [2] of the same compound?
A: Non-toxic

Q: And the Activity [3]?
A: inactive

Q: And the Activity [4]?
A: inactive

Q: What about the Activity (Hepatitis C virus) of the same compound?
A: inactive

Q: And the Activity (Human alphaherpesvirus 1)?
A: inactive

Q: And the Activity (Human alphaherpesvirus 2)?
A: inactive

Q: What about the Activity (Vaccinia virus) of the same compound?
A: inactive

Q: What about the Activity [5] of the same compound?
A: inactive

Q: What about the Activity (Coxsackievirus B4) of the same compound?
A: inactive

Q: And the Activity [6]?
A: inactive

Q: And the Activity (Human respirovirus 3)?
A: inactive

Q: What about the Activity [7] of the same compound?
A: inactive

Q: And the Activity (Sindbis virus)?
A: inactive

Q: And the Activity (Punta Toro virus)?
A: inactive

Q: What about the Activity (HeLa) of the same compound?
A: Non-toxic

Q: And the Activity (HEL)?
A: Non-toxic

Q: What about the Activity (Vero) of the same compound?
A: Non-toxic

Q: What about the Activity [8] of the same compound?
A: Non-toxic

Q: And the Activity (CCRF-CEM [9])?
A: Non-toxic

Q: And the half-life [13]?
A: 3.1 h

Q: And the half-life [14]?
A: > 48 h

Q: And the Stability [15]?
A: Stable

Q: What about the Stability [16] of the same compound?
A: Stable

Q: What about the Stability [17] of the same compound?
A: Stable

Q: For `Cc1cn([C@H]2C[C@H](N=[N+]=[N-])[C@@H](CC[PH](=O)O)O2)c(=O)[nH]c1=O`, which Activity [1] is on record?
A: inactive

Q: And the Activity [2]?
A: Non-toxic

Q: What about the Activity [3] of the same compound?
A: inactive

Q: What about the Activity [4] of the same compound?
A: inactive

Q: What about the Activity (Hepatitis C virus) of the same compound?
A: inactive

Q: And the Activity (Human alphaherpesvirus 1)?
A: inactive

Q: And the Activity (Human alphaherpesvirus 2)?
A: inactive

Q: And the Activity (Vaccinia virus)?
A: inactive

Q: And the Activity [5]?
A: inactive

Q: What about the Activity (Coxsackievirus B4) of the same compound?
A: inactive

Q: What about the Activity [6] of the same compound?
A: inactive

Q: And the Activity (Human respirovirus 3)?
A: inactive

Q: And the Activity [7]?
A: inactive

Q: And the Activity (Sindbis virus)?
A: inactive

Q: And the Activity (Punta Toro virus)?
A: inactive

Q: What about the Activity (HeLa) of the same compound?
A: Non-toxic

Q: And the Activity (HEL)?
A: Non-toxic

Q: What about the Activity (Vero) of the same compound?
A: Non-toxic

Q: And the Activity [8]?
A: Non-toxic

Q: What about the Activity (CCRF-CEM [9]) of the same compound?
A: Non-toxic

Q: And the Stability [15]?
A: Stable

Q: What about the Stability [16] of the same compound?
A: Stable

Q: And the Stability [17]?
A: Stable

Q: And the Stability [18]?
A: Stable

Q: What about the Stability (CCRF-CEM [19]) of the same compound?
A: Stable
